# Measured values collected from several papers.
# Lines come from different studies, so protocols differ.
# Observed: cell growth or viability
Structure (SMILES),cell line,method,concentration,time,measurement,value
CNc1ncc2c(/C=C/C(=O)N3CCC(OC)CC3)nn(CC(OC)OC)c2n1,OE33,resazurin,,5 days,EC50,> 30 µM
CC(=NNC(=O)c1cccnc1)c1ccc(Nc2nnc(-c3ccc(Cl)cc3)c3ccccc23)cc1,HepG2,MTT,5 µM,,cell death,96.8%
CNc1ncc2c(/C=C/C(=O)N3CCC(OC)CC3)nn(CC3OCCO3)c2n1,OE33,resazurin,,5 days,EC50,> 30 µM
O=C(Nc1ccc(Oc2nnc(-c3ccc(Cl)cc3)c3ccccc23)cc1)c1ccccc1,HepG2,MTT,0.312 µM,,cell death,67.5%
CNc1ncc2c(/C=C/C(=O)N3CCCC(OC)C3)nn(Cc3cccc(C)c3)c2n1 (stereo not drawn),OE33,resazurin,,5 days,EC50,17.6 µM
CC(C)(C)c1cnc(CSc2cnc(NC(=O)C3CCN(C(=O)COCCOCCSc4cccc5c4C(=O)N(C4CCC(=O)NC4=O)C5=O)CC3)s2)o1 (stereo not drawn),HH,CCK-8,50 nM,,viability,97.9%
CCOC(=O)c1nn(-c2cccc(Cl)c2)/c(=N/N=C(\C)c2ccc(NC(=O)c3ccc(Cl)cc3)cc2)s1,HepG2,MTT,10 µM,,viability,4.04%
CNc1ncc2c(/C=C/C(=O)N3CCC(c4ccccc4)CC3)nn(CC3CCCC3)c2n1,OE33,resazurin,,5 days,EC50,> 30 µM
CC(C)(C)c1cnc(CSc2cnc(NC(=O)C3CCN(CCCCCCCSc4cccc5c4C(=O)N(C4CCC(=O)NC4=O)C5=O)CC3)s2)o1 (stereo not drawn),HH,CCK-8,0.5 µM,,viability,0%
CNc1ncc2c(/C=C/C(=O)N3CCC(OC)CC3)nn(CC3CCCCC3)c2n1,OE33,resazurin,,5 days,EC50,6.51 µM
CC(=NNC(N)=S)c1ccc(Nc2nnc(-c3ccc(Cl)cc3)c3ccccc23)cc1,HepG2,MTT,10 µM,24 h,viability,7.32%
C=CC(=O)NC1CCN(c2ncc3ncnc(Nc4ccc(Oc5ccc6c(c5)ncn6C)c(C)c4)c3n2)CC1,SBC-5,,,,EC50,0.325 µM
O=C(Nc1ccc(Oc2nnc(-c3ccc(Cl)cc3)c3ccccc23)cc1)c1cccc([N+](=O)[O-])c1,HepG2,MTT,5 µM,,cell death,94.8%
CC(C)(C)c1cnc(CSc2cnc(NC(=O)C3CCN(CCCCCCCCSc4cccc5c4C(=O)N(C4CCC(=O)NC4=O)C5=O)CC3)s2)o1 (stereo not drawn),HH,CCK-8,10 nM,,viability,98.2%
CNc1ncc2c(/C=C/C(=O)N3CCC(OC)CC3)nn(Cc3ccc(C(F)(F)F)cc3)c2n1,OE33,resazurin,,5 days,EC50,1.32 µM
CC(C)(C)c1cnc(CSc2cnc(NC(=O)C3CCN(CCCCCCCCSc4cccc5c4CN(C4CCC(=O)NC4=O)C5=O)CC3)s2)o1 (stereo not drawn),HH,CCK-8,50 nM,,viability,90.8%
CC(=NNC(=S)Nc1ccccc1)c1ccc(Nc2nnc(-c3ccc(Cl)cc3)c3ccccc23)cc1,HepG2,MTT,0.312 µM,,cell death,0.861%
CC(C)(C)c1cnc(CSc2cnc(NC(=O)C3CCN(C(=O)CCCSc4cccc5c4C(=O)N(C4CCC(=O)NC4=O)C5=O)CC3)s2)o1 (stereo not drawn),HH,CCK-8,1 nM,,viability,98.1%
CNc1ncc2c(/C=C/C(=O)O)nn(CC3CCCC3)c2n1,OE33,resazurin,,5 days,EC50,> 30 µM
CC(C)(C)c1cnc(CSc2cnc(NC(=O)C3CCN(CCCCSc4cccc5c4C(=O)N(C4CCC(=O)NC4=O)C5=O)CC3)s2)o1 (stereo not drawn),HH,CCK-8,0.1 µM,,viability,97.9%
CC(=NNC(=O)c1ccccc1)c1ccc(Nc2nnc(-c3ccc(Cl)cc3)c3ccccc23)cc1,HepG2,MTT,2.5 µM,,cell death,95.8%
